This note sets out measurements from ChEMBL document CHEMBL1130424, “Stabilized analogs of thymopentin. 1. 4,5-Ketomethylene pseudopeptides” (J Med Chem, 1997).

Data set [1] can be described thus: Half life by HPLC methods that permitted quantitative resolution of the decrease of TP-5 and the appearance of degradation products by absorbance, heparinized mouse serum; Not degraded. It is filed as ADME. In outline:
(§1)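 Mouse serum was prepared from whole blood with heparin sodium or EDTA as anticoagulant. Compounds were incubated for variable times, and incubation was ended by TFA to 10% (v/v) final, then 1 h at 0 °C and protein removal by centrifugation. Half-life came from HPLC absorbance following disappearance of parent and appearance of degradation products.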

In data set [2] the test system is CCRF-CEM. As to the kind of experiment: Binding was measured using [3H]thymopentin was compared to the CEM cell binding assay. It is filed as functional, Homo sapiens. Further details: unit not given here.
Data set [3] in a line: Half life by HPLC methods that permitted quantitative resolution of the decrease of TP-5 and the appearance of degradation products by absorbance, human heparinized serum; Not degraded. It is filed as ADME.
For data set [4], the system named is CCRF-CEM. The data set is described as follows: Efficacy was measured as the percentage binding to CEM cells. It is filed as functional, Homo sapiens. In outline:
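CEM T-cells, subcultured in RPMI-1640 with 20% serum and stored frozen, were set at 5×10^6 cells/0.1 mL binding buffer (RPMI-1640 with bacitracin). Unlabeled competitor was added at 10^-6–10^-3 M, then [3H]thymopentin (37 Ci/mmol, 548 000 cpm). Incubation was 25 °C for 30 min, followed by two ice-cold washes and scintillation counting. Values are means of replicates at 10^-4 and 10^-3 M.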

A short description of data set [5]: Half life by HPLC methods that permitted quantitative resolution of the decrease of TP-5 and the appearance of degradation products by absorbance in heparinized mouse serum; Not degraded. The data set is classed as ADME. In outline: as §1
Data set [6] can be described thus: Half life by HPLC methods that permitted quantitative resolution of the decrease of TP-5 and the appearance of degradation products by absorbance in human heparinized serum; Not degraded. The data set is classed as ADME.
Data set [7] is described as follows: Half life by HPLC methods that permitted quantitative resolution of the decrease of TP-5 and the appearance of degradation products by absorbance in EDTA-treated mouse serum. It is filed as ADME, organism-based. A digest of the protocol:
as §1

Data set [8] in a line: Half life by HPLC methods that permitted quantitative resolution of the decrease of TP-5 and the appearance of degradation products by absorbance in human heparinized serum. It is filed as ADME.
Data set [9] in a line: Half life by HPLC methods that permitted quantitative resolution of the decrease of TP-5 and the appearance of degradation products by absorbance in heparinized mouse serum. It is filed as functional, cell-free. A digest of the protocol: as §1
A short description of data set [10]: Half life by HPLC methods that permitted quantitative resolution of the decrease of TP-5 and the appearance of degradation products by absorbance in heparinized mouse serum. The data set is classed as ADME. A digest of the protocol: as §1
Data set [11] in a line: Half life by HPLC methods that permitted quantitative resolution of the decrease of TP-5 and the appearance of degradation products by absorbance, human heparinized serum. It is filed as ADME, cell-free.
A short description of data set [12]: Half life by HPLC methods that permitted quantitative resolution of the decrease of TP-5 and the appearance of degradation products by absorbance, heparinized mouse serum. The data set is classed as ADME. A digest of the protocol: as §1

For `CCCC[C@@H](C(=O)N[C@@H](CC(=O)O)C(=O)N[C@H](C(=O)C[C@H](C(=O)O)C(C)C)C(C)C)N(C)C(=O)[C@@H](N)CCCN=C(N)N`, the T1/2 entry in data set [1] and in [3] was “Not degraded” in each case. Also, the Binding in the data set with CCRF-CEM [2] was found to be 2356. The Efficacy with CCRF-CEM [4] is 37.
`CC(C)C[C@H](NC(=O)[C@@H](N)CCCN=C(N)N)C(=O)N[C@@H](CC(=O)O)C(=O)N[C@H](C(=O)C[C@H](Cc1ccccc1)C(=O)O)C(C)C` registered a Binding in the data set with CCRF-CEM [2] of 1851. Moreover, in the data set on CCRF-CEM [4], the Efficacy turned out to be 65.
For `CC(C)[C@H](NC(=O)[C@H](CC(=O)O)NC(=O)[C@H](C)NC(=O)[C@@H](N)CCCN=C(N)N)C(=O)C[C@H](Cc1ccccc1)C(=O)O` the same measures were 1780 and 67.
As for `CCCC[C@@H](C(=O)N[C@@H](CC(=O)O)C(=O)N[C@H](C(=O)C[C@H](Cc1ccccc1)C(=O)O)C(C)C)N(C)C(=O)[C@@H](N)CCCN=C(N)N`, the T1/2 result in [5] and in data set [6] was “Not degraded” throughout. For the same compound, in the data set with CCRF-CEM [2], the Binding was found to be 2356. Moreover, in the data set with CCRF-CEM [4], the Efficacy is 37.
Consider `CCCC[C@H](NC(=O)[C@@H](N)CCCN=C(N)N)C(=O)N[C@@H](CC(=O)O)C(=O)N[C@@H](C(C)C)C1CC(Cc2ccccc2)C(=O)O1` (stereo partly specified), for which the Binding with CCRF-CEM [2] is reported as 2771. Also, in the data set on CCRF-CEM [4], the Efficacy is recorded as 16.
The like results for `CCCC[C@H](NC(=O)[C@@H](N)CCCN=C(N)N)C(=O)N[C@@H](CC(=O)O)C(=O)N[C@@H](C(C)C)C(O)C[C@H](Cc1ccccc1)C(=O)O` (stereo partly specified) were, in that order, 2400 and 35.
As to `CC(C)[C@H](NC(=O)[C@H](CC(=O)O)NC(=O)[C@H](CCCCN)NC(=O)[C@@H](N)CCCN=C(N)N)C(=O)C[C@H](Cc1ccccc1)C(=O)O` (stereo in doubt; 1a -A) [listing 1 of 2 here], the Binding in the data set on CCRF-CEM [2] is on record as 1735. Further, the values for the half-life in [7] and in data set [8] were 4.9 min and 2 min, respectively. Moreover, the Efficacy in the data set with CCRF-CEM [4] is 70.
On to `CC(C)[C@H](NC(=O)[C@H](CC(=O)O)NC(=O)[C@H](CCCCN)NC(=O)[C@@H](N)CCCN=C(N)N)C(=O)C[C@H](Cc1ccccc1)C(=O)O` (stereo in doubt; 1a -A) [listing 2 of 2 here], for which the T1/2 in data set [9] came to 2 min.
On to `CC(C)[C@H](NC(=O)[C@H](CC(=O)O)NC(=O)[C@H](CCCCN)NC(=O)[C@@H](N)CCCN=C(N)N)C(=O)C[C@H](Cc1ccccc1)C(=O)O` (stereo in doubt; 1a-B), for which the Binding with CCRF-CEM [2] came out at 1673. In the data set on CCRF-CEM [4], this compound returned an Efficacy of 73.
In the case of `CC(C)[C@H](NC(=O)[C@H](CC(=O)O)NC(=O)[C@@H]1CCCN1C(=O)[C@@H](N)CCCN=C(N)N)C(=O)C[C@H](Cc1ccccc1)C(=O)O` (stereo in doubt; 1b-A), in the data set with CCRF-CEM [2], the Binding stood at 1843. For the same compound, the figures for the half-life in data set [10], in data set [7] and in data set [8] were 4.5 min, 17 min and 6 min, respectively. Further, the Efficacy in the data set with CCRF-CEM [4] is 64.
In the data set on CCRF-CEM [2], `CC(C)[C@H](NC(=O)[C@H](CC(=O)O)NC(=O)[C@@H]1CCCN1C(=O)[C@@H](N)CCCN=C(N)N)C(=O)C[C@H](Cc1ccccc1)C(=O)O` (stereo in doubt; 1b-B) gave a Binding of 2000. Also, the Efficacy in the data set on CCRF-CEM [4] worked out at 56.
`CCCC[C@H](NC(=O)[C@@H](N)CCCN=C(N)N)C(=O)N[C@@H](CC(=O)O)C(=O)N[C@H](C(=O)C[C@H](Cc1ccccc1)C(=O)O)C(C)C` (stereo in doubt; 1c-A) yielded a Binding in the data set with CCRF-CEM [2] of 1254. Also, the half-life in [10] is 5.5 min; in [7] it was 21.1 min; in data set [8], 1.9 min. Also, the Efficacy in the data set with CCRF-CEM [4] was found to be 95.
Regarding `CCCC[C@H](NC(=O)[C@@H](N)CCCN=C(N)N)C(=O)N[C@@H](CC(=O)O)C(=O)N[C@H](C(=O)C[C@H](Cc1ccccc1)C(=O)O)C(C)C` (stereo in doubt; 1c-B), the Binding in the data set with CCRF-CEM [2] was found to be 1453. In the data set on CCRF-CEM [4], this compound yielded an Efficacy of 84.
The like results for `CC(C)[C@H](NC(=O)[C@H](CC(=O)O)NC(=O)[C@H](CCCCN)NC(=O)[C@@H](N)CCCN=C(N)N)C(=O)C[C@H](Cc1ccccc1)C(=O)O` (stereo in doubt; 1f-A) were, in that order, 2044 and 54.
`CCCC[C@H](NC(=O)[C@@H](N)CCCN=C(N)N)C(=O)N[C@@H](CC(=O)O)C(=O)N[C@@H](C)C(=O)C[C@H](Cc1ccccc1)C(=O)O` (stereo in doubt; 1g-A) returned a Binding with CCRF-CEM [2] of 1677. Besides, the half-life in data set [7] was 20 min. This compound also displayed an Efficacy in the data set on CCRF-CEM [4] of 73.
The compound `CCCC[C@H](NC(=O)[C@@H](N)CCCN=C(N)N)C(=O)N[C@@H](CC(=O)O)C(=O)N[C@@H](C)C(=O)C[C@H](Cc1ccccc1)C(=O)O` (stereo in doubt; 1g-B) gave a Binding in the data set on CCRF-CEM [2] of 1715. Further, in the data set with CCRF-CEM [4], the Efficacy came to 71.
In the data set on CCRF-CEM [2], `CCCC[C@H](NC(=O)[C@@H](N)CCCN=C(N)N)C(=O)N[C@@H](CC(=O)O)C(=O)N[C@H](C(=O)C[C@H](C(=O)O)C(C)C)C(C)C` (stereo in doubt; 1h-A) returned a Binding of 1600. The compound also came in with a half-life in data set [11] of 2.4 min. This compound also showed a T1/2 in [12] of 1.2 min. This compound had an Efficacy with CCRF-CEM [4] of 77.
In the case of `CCCC[C@H](NC(=O)[C@@H](N)CCCN=C(N)N)C(=O)N[C@@H](CC(=O)O)C(=O)N[C@H](C(=O)C[C@H](C(=O)O)C(C)C)C(C)C` (stereo in doubt; 1h-B), the Binding in the data set with CCRF-CEM [2] is reported as 1713. Further, the T1/2 in data set [12] came to 2.6 min. The compound further came in with an Efficacy in the data set with CCRF-CEM [4] of 71.
